The text below walks through data of ChEMBL document CHEMBL1143654, “Enhancement of aqueous solubility and stability employing a trans acetate axis in trans planar amine platinum compounds while maintaining the biological profile” (J Med Chem, 2005).

The nature of data set [1]: Hydrolysis rate constant of the compound. It is filed as ADME.
Data set [2] concerns 41M. In words: Concentration required to inhibit growth of the human ovarian cancer 41M cells by 50% after 96h exposure. It is filed as functional, cell-based.
The subject of data set [3] is CH1. The experiment in a line: Resistance factor was determined as ratio of resistance to that of sensitivity of CH1 cells after 96h exposure to compound. The format is functional, cell-based. The note with it: Homo sapiens.
For data set [4], the system named is 41M. In words: Resistance factor was determined as ratio of resistance to that of sensitivity of 41M cells after 96h exposure to compound. It is filed as functional, cell-based. The note with it: Homo sapiens.
The nature of data set [5]: Acid dissociation constant pKa2. It is filed as physicochemical. The procedure, abridged: (§1)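 Potentiometric titration of 10^-3 M solutions of trans-[Pt(OH)₂(L)(L')], made from the corresponding dinitrato compounds, with standardized NaOH (9.5×10^-4 M); pKa values were taken from the pH titration curves.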
Data set [6] in a line: Solubility in water by sequential addition. It is filed as physicochemical. Put shortly:
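Water was added to the compound in sequential portions, with 15 min agitation after each addition. Solubility was taken as the point at which the solution was no longer clear.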

Data set [7] relates to A2780. The experiment in a line: Concentration required to inhibit growth of the human ovarian cancer A2780 cells by 50% after 96h exposure. The format is functional, cell-based.
Data set [8] is described as follows: Acid dissociation constant pKa1. It is filed as physicochemical. Put shortly:
as §1

The subject of data set [9] is CH1. The experiment in a line: Concentration required to inhibit growth of the human ovarian cancer CH1 cells by 50% after 96h exposure. It is filed as functional, cell-based.
The test system of data set [10] is A2780. The experiment in a line: Resistance factor was determined as ratio of resistance to that of sensitivity of A2780 cells after 96h exposure to compound. It is filed as functional, cell-based. The note with it: Homo sapiens.

Turning to CARBOPLATIN, the k1 in data set [1] is below 1e-08 s⁻¹.
One may read the IC50 as the concentration that inhibits the measured activity by half. Low readings indicate greater potency in that assay, high ones weaker potency in that assay. Consider CISPLATIN [listing 1 of 2 here], for which, in data set [1], the k1 was determined as 0.0000518 s⁻¹. The IC50 in [2] amounted to 1.4 µM.
Turning to CISPLATIN [listing 2 of 2 here], the results for the RF in data set [3] and in data set [4] were 6.7 and 6.1, respectively.
TRANSPLATIN came in with a k1 in data set [1] of 0.00019 s⁻¹.
On the same count and under the same terms, then [PtCl(dien)], with 0.000065 s⁻¹.
By pKa is commonly meant the pH at which an ionisable group is half protonated. Lower therefore signals a group that gives up its proton readily. In data set [5], trans-[Pt(OAc)2(NH3)2] returned a pKa of 7.08. Moreover, the S in [6] is 21 mg/mL.
Consider “trans-[Pt(OAc)2(NH3)(iquin)] [listing 1 of 2 here]”, for which the values for the half-maximal inhibitory concentration (IC50) in data set [7], in [2] and in data set [9] were 13 µM, 22 µM and 20 µM, respectively. Further, the k1 in data set [1] is 7.4e-07 s⁻¹. Further, the pKa worked out at 6.92 in data set [5] and 3.78 in data set [8]. For the same substance, the S in data set [6] stood at 5.2 mg/mL.
On to “trans-[Pt(OAc)2(NH3)(iquin)] [listing 2 of 2 here]”, for which the RF stood at 1.69 in data set [10], 0.37 in data set [3] and 0.26 in data set [4].
Regarding “trans-[Pt(OAc)2(NH3)(quin)] [listing 1 of 2 here]”, the figures for the IC50 in [7], in [2] and in data set [9] were 13 µM, 22 µM and 17 µM, respectively. The same substance gave a k1 in [1] of 3.7e-07 s⁻¹. In data set [6], this substance yielded an S of 1.6 mg/mL.
With “trans-[Pt(OAc)2(NH3)(quin)] [listing 2 of 2 here]”, the RF in data set [10] was found to be 1.46; in [3], 0.48; in data set [4] it was 1.
Turning to “trans-[Pt(OAc)2(py)2] [listing 1 of 2 here]”, the IC50 in data set [7] came out at 12.8 µM; in data set [2], 14 µM; in [9], 19 µM. In data set [1], this substance had a k1 of 3.2e-07 s⁻¹. For the same substance, the S in [6] was determined as 15 mg/mL.
As for “trans-[Pt(OAc)2(py)2] [listing 2 of 2 here]”, the RF was 0.9 in [10], 0.22 in [3] and 0.32 in data set [4].
